According to ChEMBL document CHEMBL3351948, “Synthesis of gallinamide A analogues as potent falcipain inhibitors and antimalarials” (J Med Chem, 2014):
Active and inactive are the calls of the source. The calls are words filed in the database; no cut-off is given here. *1 amine or outer side, *2 acyl side, *3 side chain or, on linkers, in order; H or OH if unused. Where a SMILES comes first, the peptide text is derived from it. [ ]: non-standard residue; d: D form. The star is where a group is joined. Pentenoic(2E,4S-NH2) = C[C@@H](/C=C/C(=O)[*:2])N[*:1]; X1 = CC[C@H](C)[C@@H](C(=O)*)N(C)C; NHBn = c1ccc(CN*)cc1

Columns and labels:
[1] = target: T1, Falcipain 2 (Plasmodium falciparum, UniProt Q9N6S8); test: Inhibition of Plasmodium falciparum FP2 using Z-Phe-Arg-AMC as substrate incubated for 30 mins prior to substrate addition measured after 30 mins by fluorescence assay
T1 sequence (Q9N6S8 whole entry): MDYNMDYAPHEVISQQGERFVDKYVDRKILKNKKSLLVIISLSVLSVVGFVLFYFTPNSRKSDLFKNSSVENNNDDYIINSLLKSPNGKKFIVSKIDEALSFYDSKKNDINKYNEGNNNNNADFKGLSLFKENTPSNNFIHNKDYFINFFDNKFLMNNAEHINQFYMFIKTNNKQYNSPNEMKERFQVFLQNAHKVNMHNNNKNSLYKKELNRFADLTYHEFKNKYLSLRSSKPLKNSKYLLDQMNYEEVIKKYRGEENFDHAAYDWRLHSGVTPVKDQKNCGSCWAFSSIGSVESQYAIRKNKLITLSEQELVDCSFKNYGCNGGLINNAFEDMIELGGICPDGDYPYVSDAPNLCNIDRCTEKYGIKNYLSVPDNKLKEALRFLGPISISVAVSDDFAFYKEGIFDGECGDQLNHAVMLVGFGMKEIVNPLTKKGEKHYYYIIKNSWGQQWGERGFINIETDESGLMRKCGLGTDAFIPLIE
Summary of the method: (§1)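 The assay read enzyme activity with a fluorescence-based kinetic method and reported IC50 in nM. Values are means with standard error of the mean from three experiments.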

[2] = Inhibition of Plasmodium falciparum FP3 using Z-Phe-Arg-AMC as substrate incubated for 30 mins prior to substrate addition measured after 30 mins by fluorescence assay; summary of the method: as §1
[3] = tested on: Plasmodium falciparum; test: Antiplasmodial activity against chloroquine-sensitive Plasmodium falciparum 3D7 infected in human erythrocytes by [3H]-hypoxanthine incorporation assay; assay type: functional, organism-based
Summary of the method: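 IC50 against the chloroquine-sensitive 3D7 strain was measured by [3H]-hypoxanthine incorporation in cultured parasites. Values are means with standard error of the mean from three experiments.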

[4] = tested on: Plasmodium falciparum; test: Antiplasmodial activity against Plasmodium falciparum 3D7 trophozoite stage assessed as swollen food vacuole after 3 days by Giemsa staining-based assay; assay type: functional, organism-based
[5] = tested on: Plasmodium falciparum; test: Antiplasmodial activity against multidrug-resistant Plasmodium falciparum Dd2 infected in human erythrocytes by [3H]-hypoxanthine incorporation assay; assay type: functional, organism-based
Summary of the method: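 Chloroquine-resistant P. falciparum Dd2 strain; IC50 reported with standard error of the mean from three experiments.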

[6] = tested on: Plasmodium falciparum; test: Antiplasmodial activity against Plasmodium falciparum 3D7 trophozoite stage assessed as swollen food vacuole at <5 nM after 3 days by Giemsa staining-based assay; assay type: functional, organism-based
[7] = target: Procathepsin L (Homo sapiens) (UniProt P07711); test: Inhibition of human cathepsin L expressed in Pichia pastoris using N-Cbz-Phe-Arg-7-amino-4-methylcoumarin as substrate incubated for 90 mins prior to substrate addition measured after 30 mins by fluorescence assay
Procathepsin L (Homo sapiens), sequence (P07711 114-333 limits assumed): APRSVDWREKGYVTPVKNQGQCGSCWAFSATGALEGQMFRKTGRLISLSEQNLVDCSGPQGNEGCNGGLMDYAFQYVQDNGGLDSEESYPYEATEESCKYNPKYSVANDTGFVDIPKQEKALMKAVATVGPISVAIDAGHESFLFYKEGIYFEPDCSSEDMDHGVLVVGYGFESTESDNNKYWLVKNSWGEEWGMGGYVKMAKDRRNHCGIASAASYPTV

[8] = tested on: Plasmodium falciparum; test: Inhibition of Plasmodium falciparum AP-M1
[9] = tested on: Plasmodium falciparum; test: Inhibition of Plasmodium falciparum AP-M18
[10] = Cytotoxicity against […] cells assessed as cell viability by AlamarBlue assay; assay type: cell-based; settings: Homo sapiens
[11] = tested on: Plasmodium falciparum; test: Inhibition of Plasmodium falciparum AP-M17
[12] = target: T1, Falcipain 2; test: Inhibition of FP2 in Plasmodium falciparum trophozoite stage after 1 hr by SDS-PAGE analysis
[13] = target: T1, Falcipain 2; test: Inhibition of FP2' in Plasmodium falciparum trophozoite stage after 1 hr by SDS-PAGE analysis
[14] = tested on: Plasmodium falciparum; test: Antiplasmodial activity against Plasmodium falciparum 3D7; assay type: functional, organism-based
Summary of the method: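 Chloroquine-sensitive P. falciparum 3D7 cultures; growth inhibition read out as [3H]-hypoxanthine incorporation; IC50 reported with standard error of the mean from three experiments.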

[15] = Inhibition of FP1 in Plasmodium falciparum trophozoite stage after 1 hr by SDS-PAGE analysis
[16] = Inhibition of FP3 in Plasmodium falciparum trophozoite stage after 1 hr by SDS-PAGE analysis

SMILES	IC50 [1] [nM]	IC50 [2] [nM]	IC50 [3] [nM]	Activity [4]	IC50 [5] [nM]	Activity [6]	inhibition [7]	INH [8] [µM]	INH [9] [µM]	IC50 [10] [nM]	INH [11] [µM]	IC50 [12] [nM]	IC50 [13] [nM]	IC50 [14] [nM]	IC50 [15] [nM]	IC50 [16] [nM]
CO[C@H]1CC(=O)N(C(=O)/C=C/[C@H](C)NC(=O)[C@H](CC(C)C)NC(=O)[C@H](CC(C)C)NC(=O)[C@H](C(C)C)N(C)C)[C@H]1C	2.81	163	210	Active												
COC1=CC(=O)N(C(=O)/C=C/[C@H](C)NC(=O)[C@H](CC(C)C)NC(=O)[C@H](CC(C)C)NC(=O)[C@H](C(C)C)N(C)C)[C@H]1C(C)C	9.52	131	16.6		165	Active	Active	> 10	> 10	9650	> 10					
COC1=CC(=O)N(C(=O)CC[C@H](C)NC(=O)[C@H](CC(C)C)NC(=O)[C@H](CC(C)C)NC(=O)[C@H](C(C)C)N(C)C)[C@H]1C	3710	> 50000	4380	inactive												
CC(C)C[C@H](NC(=O)[C@H](CC(C)C)NC(=O)[C@H](C(C)C)N(C)C)C(=O)N[C@@H](C)/C=C/C(=O)N1CC(OCc2ccccc2)=CC1=O	9.59	196	96			Active										
CO[C@H]1CC(=O)N(C(=O)CC[C@H](C)NC(=O)[C@H](CC(C)C)NC(=O)[C@H](CC(C)C)NC(=O)[C@H](C(C)C)N(C)C)[C@H]1C	> 50000	> 50000	> 50000	inactive												
CC(C)C[C@H](NC(=O)[C@H](CC(C)C)NC(=O)[C@H](C(C)C)N(C)C)C(=O)N[C@@H](C)/C=C/C(=O)N1C(=O)C=C(OCc2ccccc2)[C@@H]1C(C)C	6.86	182	62			Active										
COC1=CC(=O)N(C(=O)/C=C/[C@H](C)NC(=O)[C@H](CC(C)C)NC(=O)[C@H](CC(C)C)NC(=O)[C@H](C(C)C)N(C)C)[C@H]1C	6.78	292	89.3	Active	302		Active	> 10	> 10	14200	> 10					
CC(C)C[C@H](NC(=O)[C@H](CC(C)C)NC(=O)[C@H](C(C)C)N(C)C)C(=O)N[C@@H](C)/C=C/C(=O)N[C@@H](C)C(=O)Nc1nccs1	2500	34000	1100	Active												
CC[C@H](C)[C@@H](C(=O)O[C@@H](CC(C)C)C(=O)N[C@@H](CC(C)C)C(=O)N[C@@H](C)/C=C/C(=O)N1C(=O)C=C(OC)[C@@H]1C)N(C)C [GALLINAMIDE A]												8.5	8.5	50	140	22
COC1=CC(=O)N(C(=O)/C=C/[C@H](C)NC(=O)[C@H](CC(C)C)NC(=O)[C@H](CC(C)C)NC(=O)[C@H](C(C)C)N(C)C)[C@H]1Cc1ccc(O)cc1	5.25	81.4	20		67	Active	Active	> 10	> 10	18900	> 10					
CC[C@H](C)[C@@H](C(=O)N[C@@H](CC(C)C)C(=O)N[C@@H](CC(C)C)C(=O)N[C@H](C(=O)N[C@@H](C)/C=C/C(=O)N[C@@H](C)C(=O)N1C[C@@H](O)C[C@H]1C(=O)OC)C(C)C)N(C)C	> 50000	> 50000	> 50000	Active												
CC[C@H](C)[C@@H](C(=O)N[C@@H](CC(C)C)C(=O)N[C@@H](CC(C)C)C(=O)N[C@H](C(=O)N[C@@H](C)/C=C/C(=O)N[C@@H](C)C(=O)NCc1ccccc1)C(C)C)N(C)C (X1-LLV[Pentenoic(2E,4S-NH2)]A-NHBn)	> 50000	> 50000	> 50000	Active												
CC(C)C[C@H](NC(=O)[C@H](CC(C)C)NC(=O)[C@H](C(C)C)N(C)C)C(=O)N[C@@H](C)/C=C/C(=O)N[C@@H](C)C(=O)NCc1ccccc1	11500	> 25000	320	Active	378		Active	> 10	> 10	> 50000	> 10					
COC1=CC(=O)N(C(=O)/C=C/[C@H](C)NC(=O)[C@H](CC(C)C)NC(=O)[C@H](CC(C)C)NC(=O)[C@H](C(C)C)N(C)C)C1	24.8	225	57.3		419	Active	Active	> 10	> 10	16300	> 10					
CC[C@H](C)[C@@H](C(=O)N[C@@H](CC(C)C)C(=O)N[C@@H](CC(C)C)C(=O)N[C@@H](C)/C=C/C(=O)N[C@@H](C)C(=O)N1C[C@@H](O)C[C@H]1C(=O)OC)N(C)C	7700	> 50000	1900	Active												
COC1=CC(=O)N(C(=O)/C=C/[C@H](C)NC(=O)[C@H](CC(C)C)NC(=O)[C@H](CC(C)C)NC(=O)[C@H](C(C)C)N(C)C)[C@H]1Cc1c[nH]c2ccccc12	12	66.7	9.7		29	Active	Active	> 10	> 10	8500	> 10					
CC[C@H](C)[C@@H](C(=O)N[C@@H](CC(C)C)C(=O)N[C@@H](CC(C)C)C(=O)N[C@@H](C)/C=C/C(=O)N[C@@H](C)C(=O)NCc1ccccc1)N(C)C	10500	> 25000	540	Active	421		Active	> 10	> 10	> 50000	> 10					
CC(C)C[C@H](NC(=O)[C@H](CC(C)C)NC(=O)[C@@H]1CCCN1C)C(=O)N[C@@H](C)/C=C/C(=O)N[C@@H](C)C(=O)NCc1ccccc1	6000	46000	6600	Active												
CC(C)C[C@H](NC(=O)[C@H](CC(C)C)NC(=O)[C@@H](C(C)C)N(C)C)C(=O)N[C@@H](C)/C=C/C(=O)N[C@@H](C)C(=O)NCc1ccccc1	3400	> 25000	5400	Active	170		Active	> 10	> 10	> 50000	> 10					
